A number with no mark means an inactive call.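 How the source made its calls: active means compounds lowering the uptake signal whose fitted half-maximal concentration is at most twice their top valid dose; inconclusive means flat curve between 30% and 70% signal loss, or poor fit; inactive means opposite direction, flat near zero, or potency beyond limit.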

The nature of the experiment: DiI-HDL uptake inhibition in parental ldlA7 cells, dose response, counter-screen for SR-BI HDL uptake inhibitor project, cell-based, CHO ldlA7, fluorescence, dry powder, set 2 (AID 624007). To be noted: 3 h, at 35000 nM. An outline of the steps: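 Material: ldlA7 CHO cells without LDL receptor, no mSR-BI overexpression | Reagent: DiI-labelled HDL, 10 µg/mL final | Doses: Test compounds delivered by pin transfer | Schedule: 3 h exposure at 37 °C | Technique: DiI fluorescence, bottom read, Ex 550/Em 595 nm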
(A counterscreen serves to expose hits that act by an unwanted route or on another target.)
In the case of `C=CCOC(=O)N(C)C[C@@H]1Oc2ccc(N)cc2C(=O)N([C@H](C)CO[Si](C)(C)C(C)(C)C)C[C@H]1C`, the DiI-HDL uptake signal change vs neutral control (%), lower = more inhibition is 4.25%. To `C=CCOC(=O)N(C)C[C@@H]1Oc2ccc(NC(=O)NC(C)C)cc2C(=O)N([C@H](C)CO[Si](C)(C)C(C)(C)C)C[C@H]1C` belongs 18.2%; to `CC(C)NC(=O)Nc1ccc2c(c1)C(=O)N([C@@H](C)CO)C[C@@H](C)[C@H](CN(C)S(=O)(=O)c1ccc(Cl)cc1)O2`, -2.49%. As for `C=CCOC(=O)N(C)C[C@@H]1Oc2ccc(NC(=O)OCC3c4ccccc4-c4ccccc43)cc2C(=O)N([C@H](C)CO)C[C@H]1C`, the DiI-HDL uptake signal change vs neutral control (%), lower = more inhibition is 18.3%.

Values taken from PubChem BioAssay AID624007 (Broad Institute, 2012).
